Source: PubChem
NR3A LBD binder: NR3A (human) ligand-binding domain modulation; NR3A LBD differential scanning fluorimetry, Tm shift; 0% = protein alone, 100% = glycine-bound protein; Tm shift relative to glycine control, % at 25 µM; hit rate 2.5% among 340,000;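 active = melting temperature shift of at least 10% of the positive control shift, at one fixed dose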
CSC inhib: cancer stem cell inhibition | cancer stem cell-like cells viability, luminescence | inhibition, % at 7.5 µM | hit rate 1.1% among 300,000 | AID 2717; in the data active = inhibition above about 75%; inconclusive = no clear call, values can overlap the other calls; tested in HMLE shEcad cells
T cruzi inh: blocks replication of Trypanosoma cruzi; inhibition, % (test concentration not listed); AID 1885; hit rate 1.4% among 300,000; T. cruzi beta-gal in NIH3T3, luminescence, 90 h;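 active = mean inhibition across valid replicates above about 55%, limit read from the data; inconclusive = mean below that limit but half or more replicates reach it; inactive = mean below it, under half of replicates reach it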;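 also: signal also drops with host cell toxicity which is not excluded here; 0% = plate median of DMSO wells and 100% = zero luminescence signal; higher percent means less beta-gal luminescence so fewer parasites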
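Material: NIH/3T3 host cells with β-galactosidase reporter T. cruzi; Input: 5,000 host fibroblasts per well; Medium: DMEM, 2% fetal bovine serum; Compound: 50 nL DMSO compound solution per well; Schedule: 3 h host attachment, then at least 90 h co-culture; Detection: luminescent β-galactosidase signal after 60 min lysis.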
Beta cell apopt: beta cell apoptosis inhibition | INS-1E cytokine-induced death, ATP luminescence, 48 h; percent of positive-control rescue, neutral wells zero | protection from apoptosis, % (test concentration not listed) | hit rate 0.8% among 300,000;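 active = Every replicate reaches about 75%, or at least half do and their mean reaches it too, limit read from the data; inconclusive = At least half of replicates reach the limit but their mean does not; inactive = Under half of replicates reach the limit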;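 also: 0% = cytokine-treated negative control wells and 100% = positive control rescue; higher means more ATP so stronger rescue from cytokine killing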
CHOP inhibitor: CHOP inhibition in unfolded protein response; CHO-K1 CHOP-promoter luciferase, tunicamycin-induced, 15-18 h; hit rate 3.8% among 220,000; inhibition, % at 10 µM; AID 2732;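 active = compounds that reduced the stress-induced luciferase reporter signal by more than about 70% of percent inhibition, limit read from the data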;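 also: 0% = tunicamycin plus vehicle and 100% = wells without tunicamycin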
PREPL inhibitor: inhibitors of human prolyl oligopeptidase-like enzyme PREPL; Q4J6C6; recombinant PREPL, fluorescence polarization activity-based probe; inhibition, % at 5.96 µM; hit rate 0.68% among 320,000; in the data active = inhibition above about 43%;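 also: 0% = enzyme with DMSO and 100% = wells lacking enzyme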
Target sequence (Q4J6C6 whole entry, looked up): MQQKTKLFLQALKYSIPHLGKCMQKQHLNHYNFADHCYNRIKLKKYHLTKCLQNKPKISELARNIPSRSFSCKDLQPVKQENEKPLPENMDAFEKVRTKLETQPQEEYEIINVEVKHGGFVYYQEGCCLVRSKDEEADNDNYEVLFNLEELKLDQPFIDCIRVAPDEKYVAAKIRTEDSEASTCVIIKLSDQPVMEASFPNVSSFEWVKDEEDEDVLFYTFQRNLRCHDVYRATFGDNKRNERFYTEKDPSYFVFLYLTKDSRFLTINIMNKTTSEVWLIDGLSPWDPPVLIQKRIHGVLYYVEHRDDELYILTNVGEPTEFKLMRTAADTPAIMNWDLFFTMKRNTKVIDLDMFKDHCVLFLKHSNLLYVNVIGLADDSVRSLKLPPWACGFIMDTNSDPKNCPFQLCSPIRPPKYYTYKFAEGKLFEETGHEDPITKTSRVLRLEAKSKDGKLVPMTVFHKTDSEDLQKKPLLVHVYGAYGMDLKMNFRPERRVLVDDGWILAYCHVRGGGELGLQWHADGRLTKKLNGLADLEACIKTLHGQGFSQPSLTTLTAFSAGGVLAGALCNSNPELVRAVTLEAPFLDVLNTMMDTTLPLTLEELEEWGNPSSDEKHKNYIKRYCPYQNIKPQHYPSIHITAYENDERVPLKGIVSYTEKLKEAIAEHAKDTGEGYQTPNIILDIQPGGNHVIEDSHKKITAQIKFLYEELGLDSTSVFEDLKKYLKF
An asterisk follows results filed as active; ? = inconclusive; . = no result shown. A selection: hits, their analogues and other compounds. The true share with any hit is near 6.7%.

SMILES	NR3A LBD binder	CSC inhib	T cruzi inh	Beta cell apopt	CHOP inhibitor	PREPL inhibitor
COc1cc2c(cc1OC(C)=O)CCCCC2=O	-1.4	.	.	.	.	.
Cc1cc(Nc2cccc(F)c2)nc(-c2ccccc2O)n1	29.6*	101.6*	56.2*	0.5	51.4	19.8
O=C(NCC1CCCO1)c1cccc(S(=O)(=O)N2CCCCC2)c1 (stereo unspecified)	0.5	.	.	.	.	.
O=C(/C=C/c1ccccc1[N+](=O)[O-])c1ccccc1Br	0.7	84.3*	-15.3	-7.3	-50.3	-3.7
Cc1[nH]n(C2=NCCS2)c(=O)c1N=Nc1cccc(C(F)(F)F)c1	-3.6	50.4	59.8*	93.8*	-32.1	3.8
CCCn1c(NC(=O)c2ccc([N+](=O)[O-])o2)nc2ccccc21	-5.0	58.5	57.8*	.	.	31.7
CS(=O)(=O)NCCSCc1c(Cl)cccc1Cl	-0.5	-16.8	74.9*	-3.6	15.5	0.2
Cn1cnc([N+](=O)[O-])c1Sc1ccc(C(C)(C)C)cc1	5.1	-6.7	26.7	-0.5	10.6	4.8
Cc1cccc(C)c1NC(=O)C1(N(Cc2ccco2)C(=O)CC2NC(=O)NC2=O)CCCCC1 (stereo unspecified)	1.0	9.1	7.8	-3.7	76.8*	-0.2
CC(=O)c1cccc(CN2CCCC(CCC(=O)NCc3ccccc3F)C2)c1 (stereo unspecified)	1.2	-5.2	61.4*	-6.1	12.4	18.9
N=c1c2c(-c3ccccc3)c(-c3ccccc3)n(Cc3ccco3)c2ncn1CCCO	3.3	14.5	64.7*	5.0	-22.0	10.1
CCOC(=O)c1sc(NC(=O)CSc2n[nH]c(-c3ccccc3)n2)c(C#N)c1C	26.8*	44.3	5.9	.	43.5	-3.6
CCOC(=O)C1(Cc2ccccc2C(F)(F)F)CCN(C(C)CSC)CC1 (stereo unspecified)	-0.4	51.3	35.8	-3.1	56.0	-54.0
NC(=O)c1ccc(/C=N/O)nc1	-0.7	1.5	-5.4	1.3	28.9	5.4
CCN(CC)c1ccc(NC(=O)c2cnc3ccccn3c2=O)c(C)c1	0.6	-0.3	?	10.8	80.8*	10.2
O=C(Nc1cccc(Cl)c1)c1nc[nH]c1C(=O)NCCCNC(=O)c1[nH]cnc1C(=O)Nc1cccc(Cl)c1	22.6*	100.6*	.	-0.6	.	-11.2
CCCc1nn(C)c(C(=O)Nc2ccc(CC)cc2)c1Cl	9.9	7.9	-3.6	-7.7	28.5	13.1
CCOC(=O)C1(Cc2ccccc2C#N)CCCCC1=O (stereo unspecified)	-0.8	.	.	.	.	.
Cn1nc([N+](=O)[O-])nc1Oc1ccccc1	-0.1	.	79.4*	.	9.3	3.9
O=C(Cn1nc(C(=O)O)c2ccccc2c1=O)Nc1ccc2c(c1)C(=O)c1ccccc1C2=O	.	-4.2	-1.1	-4.8	-7.9	11.2
Oc1[nH]c2ccccc2c1N=Nc1ccccc1F	7.8	-3.9	10.1	0.5	91.1*	-7.2
CC(=O)c1ccc(NS(=O)(=O)c2ccc([N+](=O)[O-])cc2)cc1	-3.4	.	.	.	.	.
Nc1ncnc2c1ncn2-c1ccccc1Cl	0.4	.	.	.	.	.
CCNC(=S)Nc1scc(-c2ccccc2)c1C(=O)OCC	-5.2	13.6	2.8	1.5	-4.6	2.9
CCOC(=O)c1sc(NC(=O)CSc2nc(C)cc(C)n2)c(C#N)c1C	-6.7	-10.6	4.4	-4.7	-2.1	-11.8
SMILES	NR3A LBD binder	CSC inhib	T cruzi inh	Beta cell apopt	CHOP inhibitor	PREPL inhibitor
CCOc1cc(CNCCCN2CCOCC2)ccc1OCC(=O)NC(C)(C)C	3.7	-9.9	62.9*	-17.4	-7.7	4.7
COc1ccccc1/C=C(/C(=O)OCC(=O)Nc1cc(C)ccc1C)c1ccccc1	-5.1	21.4	13.3	-4.4	22.0	-10.7
COc1c([N+](=O)[O-])c(=O)oc2ccccc12	12.6*	-0.4	-24.2	-4.2	43.1	-1.2
O=c1cc(Nc2ccc3c(c2)OCCO3)[nH]c(=O)n1C1CCCCC1	-31.8	-3.4	-1.4	4.5	.	-1.6
O=C(c1ccco1)N1CCN(c2ccc(F)cc2)CC1	-0.3	5.0	2.5	1.7	-6.7	6.0
CCc1ccc(CN(C)CCc2ccccn2)cc1	-4.2	-3.0	63.2*	-3.7	-18.4	2.9
CCCC(=NCC(=O)O)C1=C(O)C(C(=O)OC)C(C)(C)CC1=O (stereo unspecified)	25.3*	-4.0	-2.0	4.3	15.1	4.6
Cc1ccc2nc(-c3cc(N)cc(N)c3)oc2c1	-2.0	2.1	1.2	2.7	79.0*	33.8
Cc1cc(/C=C2\SC(=S)N(C)C2=O)c(C)n1-c1ccccc1O	-16.9	97.9*	27.6	11.5	.	0.4
CCOC(=O)c1c(C)[nH]c(C)c1C(=O)CSc1nnc(-c2ccco2)n1Cc1ccccc1	-2.9	-5.3	5.1	-2.4	9.3	-7.2
O=C(COc1ccc([N+](=O)[O-])cc1Cl)NCC1CCCO1 (stereo unspecified)	1.2	9.4	-1.9	1.1	-4.2	36.6
COc1ccc2c(c1)C=Cc1ccccc1O2	.	19.9	6.7	-5.1	.	17.6
CC(Sc1nc(-c2ccccc2)cc(C(F)(F)F)n1)C(=O)Nc1sc2c(c1C(N)=O)CCC2 (stereo unspecified)	0.3	-12.3	5.0	4.3	68.5	6.4
COCCn1c(NCc2ccccc2)nc2c1c(=O)[nH]c(=O)n2C	2.8	-7.3	-9.8	-4.8	9.8	-6.4
Oc1cccc(/C=N/N(Cc2ccccc2)c2ccccc2)c1	16.0*	87.0*	-2.7	-1.0	56.1	15.3
O=C(Nc1ccc(OC(F)F)c(Cl)c1)C(c1ccccc1)c1ccccc1	20.9*	39.5	60.4*	95.2*	70.2*	-12.5
COc1ccc(C(=O)/C(=C\c2ccco2)N2C=CC=CC2=C(C#N)C#N)cc1	1.4	52.9	51.7	94.0*	106.8*	6.7
Cc1ccc2cc(C#N)c(N3CCCN(S(=O)(=O)c4ccccc4)CC3)nc2c1	-1.0	10.4	1.4	0.5	7.8	5.8
COCCN(C(=S)Nc1ccc(Cl)cc1OC)C1CCN(C(C)=O)CC1	0.0	-0.6	-7.4	-5.7	0.7	-5.6
Cn1c(=O)[nH]c(=O)c2c1nc(NCc1ccccc1)n2CC(O)c1ccccc1 (stereo unspecified)	11.0*	-2.7	8.2	0.7	14.8	5.5
